Converted amounts (≈) assume the structure as drawn. A value given as a limit tells only on which side of the number the result lay.

Data set [1] addresses Dual specificity mitogen-activated protein kinase kinase 1 (Homo sapiens, UniProt Q02750). The data set is described as follows: Inhibition of MEK1 (unknown origin) autophosphorylation incubated with enzyme for 20 mins prior to ATP addition by ADP Glo kinase assay in presence of ATP at Km concentration. On the technique in general: ADP-Glo turns the ADP formed in a reaction into a luminescent signal.

Data set [2] has as its target T1, Mitogen-activated protein kinase 1 (Homo sapiens, UniProt P28482). The data set is described as follows: Inhibition of ERK2 in human A375 cells harboring B-RAF V600E mutant assessed as decrease in phospho-ERK2 level after 2 hrs by Cellomics ArrayScanTM VTI imaging analysis. Type of data set: cell-based, A-375.
The target of data set [3] is Mitogen-activated protein kinase; ERK1/ERK2 (Homo sapiens, UniProt P27361+P28482). Nature of the data set: Inhibition of ERK1/2 in human A375 cells harboring B-RAF V600E mutant assessed as decrease in phospho-RSK level after 2 hrs by Cellomics ArrayScanTM VTI imaging analysis. The data set is classed as cell-based. Conditions: a-375.
The target in data set [4] is T1, Mitogen-activated protein kinase 1. The data set is described as follows: Inhibition of MEK U911-activated ERK2 (unknown origin) using Erktide as substrate preincubated with enzyme for 20 mins prior to substrate addition by RapidFire Mass Spectrometry in presence of ATP at Km concentration.
Data set [5] is described as follows: Solubility of the compound in aqueous phosphate buffer at 25 degC at pH 7.4 after 24 hrs. The data set is classed as physicochemical.
Data set [6] concerns the target T1, Mitogen-activated protein kinase 1. The data set is described as follows: Inhibition of MEK U911-activated ERK2 (unknown origin) using Erktide as substrate preincubated with enzyme for 20 mins prior to substrate addition by RapidFire Mass Spectrometry in presence of ATP at higher concentration.
In a further data set the test system is A-375. The data set is described as follows: Antiproliferative activity against human A375 cells harboring B-RAF V600E mutant after 72 hrs by Cellomics ArrayScanTM VTI imaging analysis. Type of data set: functional, cell-based. Conditions: A-375, 72 h.
Data set [7] can be described thus: 1-Octanol-aqueous phosphate buffer partition coefficient, logD of the compound at pH 7.4. The data set is classed as physicochemical. The method in brief: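 Partition of compound between 1-octanol and aqueous phosphate buffer, pH 7.4; reported as distribution coefficient.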
The species named for data set [8] is Homo sapiens. The data set is described as follows: Selectivity for ERK (unknown origin) over C-RAF (unknown origin) at 1 uM. The method in brief: (§1)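 Panel of 125 kinases screened with compound at 1 µM; kinases inhibited above 75% were recorded.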
The species named for data set [9] is Homo sapiens. The data set is described as follows: Selectivity for ERK (unknown origin) over FLT1 (unknown origin) at 1 uM. The essentials:
as §1

The species entered for data set [10] is Homo sapiens. Nature of the data set: Selectivity for ERK (unknown origin) over MEK1 (unknown origin) at 1 uM. The method in brief:
as §1

Data set [11] can be described thus: Intrinsic clearance in human liver microsomes. Conditions: read-out: CLH. Type of data set: ADME. (In general: Microsomes from liver hold many membrane-bound enzymes, among them those of drug oxidation.)
For a further data set, the system named is Hepatocyte. The data set is described as follows: Intrinsic clearance in rat hepatocytes. The data set is classed as ADME, cell-based.

Sequence of Dual specificity mitogen-activated protein kinase kinase 1 (Q02750 whole entry): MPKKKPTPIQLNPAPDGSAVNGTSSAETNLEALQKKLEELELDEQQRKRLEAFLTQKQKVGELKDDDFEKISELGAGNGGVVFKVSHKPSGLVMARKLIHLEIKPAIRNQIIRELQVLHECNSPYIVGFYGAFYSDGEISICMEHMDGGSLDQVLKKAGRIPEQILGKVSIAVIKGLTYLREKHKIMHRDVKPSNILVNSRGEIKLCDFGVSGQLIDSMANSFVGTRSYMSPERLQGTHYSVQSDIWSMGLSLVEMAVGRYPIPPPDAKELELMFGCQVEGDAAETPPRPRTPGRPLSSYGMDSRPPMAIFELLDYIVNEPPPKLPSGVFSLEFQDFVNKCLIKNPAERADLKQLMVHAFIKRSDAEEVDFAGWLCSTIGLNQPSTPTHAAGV

In the case of `COc1cc(O)c2c(c1)/C=C/C[C@H](O)[C@@H](O)C(=O)/C=C/C[C@H](C)OC2=O`, the IC50 – broadly, the concentration at which inhibition is half-maximal – turned out to be 3400 nM in data set [1]; 1600 nM in data set [2]; 5700 nM in [3]; 5100 nM in data set [4]; 3700 nM in [6]; 4100 nM in the data set with A-375. In data set [5], the solubility (commonly how much of the substance goes into solution per volume) at 24 h came to 47 µM (≈ 17 µg/mL). Besides, in [7], the logD (as a rule, the decadic logarithm of the distribution of all forms, ionised or not, between an organic phase and buffer at a given pH) was 1.6.

For `CNC(=O)c1ccccc1Nc1cc(NC2CCOCC2)ncc1Cl`, the IC50 in data set [1] was over 10000 nM; in data set [2], 7500 nM; in [3], 10000 nM; in [4], 260 nM. Also, in data set [5], the concentration in solution (solubility at 24 h) was 290 µM (≈ 105 µg/mL). The compound also gave a logD in [7] of 2.8.

In data set [5], `O=C(Nc1ccc2[nH]nc(-c3ccncc3)c2c1)[C@@H]1CCN(CC(=O)N2CCN(c3ccc(-c4ncccn4)cc3)CC2)C1` displayed a solubility at 24 h of under 2.1 µM. Moreover, the IC50 with A-375 came out at 70 nM. Further, the logD in [7] was 3.2.

`CCC(=O)Nc1ccccc1Nc1nc(NC2CCOCC2)ncc1Cl`: the IC50 in data set [2] is over 30000 nM; in [3] it was over 30000 nM; in data set [4] it was 480 nM; in data set [6] it was 4000 nM; with A-375 it was 6600 nM.

With `C=CS(=O)(=O)N1CCc2[nH]nc(-c3ccnc(C)c3)c2C1`, the Selectivity ratio in the data set listed under Homo sapiens [8], in the data set filed under Homo sapiens [9] and in the data set listed under Homo sapiens [10] was 5 throughout. In addition, the IC50 in data set [1] was 4900 nM; in [2], 380 nM; in data set [3], 1000 nM; in [4], 74 nM; in data set [6] it was 110 nM; in the data set on A-375, 1400 nM. In data set [5], this compound displayed a solubility at 24 h of 300 µM (≈ 91.3 µg/mL). Besides, the logD in [7] worked out at 1.6.

As for `C=CC(=O)Nc1ccccc1Nc1nc(NC2CCOCC2)ncc1C`, the Selectivity ratio in the data set filed under Homo sapiens [8] and in the data set filed under Homo sapiens [10] was 2 throughout. In addition, the microsomal CLint in data set [11] was found to be 13 µL/min/mg. Further, the IC50 is over 10000 nM in data set [1]; 170 nM in data set [2]; 740 nM in data set [3]; 77 nM in [4]; 88 nM in [6]; 470 nM in the data set on A-375. Further, the CLH in the data set on Hepatocyte was determined as 59 µL/min/mg. The amount in solution in data set [5] (solubility at 24 h) came to 170 µM (≈ 60.1 µg/mL). The same compound had a logD in data set [7] of 2.

Regarding `CC(C)Nc1cc(-c2c[nH]c(C(=O)N[C@H](CO)c3cccc(Cl)c3)c2)c(Cl)cn1` [ULIXERTINIB], the concentration in solution in data set [5] (solubility at 24 h) was 8.5 µM (≈ 3.68 µg/mL). Half-maximal inhibition with A-375 (IC50) was put at 180 nM. This compound showed a logD in [7] of over 4.

Consider `CCS(=O)(=O)N1CCc2cnc(NC3CCOCC3)nc2C1`, for which the IC50 in data set [2] was 10000 nM; in data set [3] it was over 30000 nM; in data set [4], 9000 nM; in data set [6] it was over 10000 nM.

Consider `C=CC(=O)Nc1ccccc1Nc1nc(Nc2ccnn2C)ncc1C`, for which, in data set [11], the microsomal CLint came out at 19 µL/min/mg. Besides, the IC50 was 260 nM in data set [1]; 66 nM in [2]; 280 nM in data set [3]; 39 nM in data set [4]; 47 nM in data set [6]; 240 nM in the data set on A-375. This compound showed a CLH in the data set with Hepatocyte of 33 µL/min/mg. Besides, the solubility at 24 h in data set [5] stood at 990 µM (≈ 346 µg/mL). The compound further yielded a logD in [7] of 2.1.

Regarding `C=CC(=O)Nc1ccccc1Nc1cc(NC2CCOCC2)ncc1Cl`, the Selectivity ratio in the data set filed under Homo sapiens [8] and in the data set filed under Homo sapiens [10] was 2 in each case. Besides, the microsomal CLint in data set [11] worked out at 24 µL/min/mg. Also, the IC50 was over 10000 nM in data set [1]; 120 nM in [2]; 400 nM in [3]; 42 nM in data set [4]; 60 nM in data set [6]; 680 nM in the data set with A-375. This compound also came in with a CLH in the data set with Hepatocyte of 270 µL/min/mg. The solubility at 24 h in data set [5] is 40 µM (≈ 14.9 µg/mL). Moreover, in data set [7], the logD stood at 2.5.

Regarding `CCS(=O)(=O)Nc1ccc2[nH]nc(-c3ccncc3)c2c1`, the IC50 in data set [2] was 10000 nM; in data set [3], over 30000 nM; in [4], 280 nM; in data set [6] it was 1800 nM; in the data set with A-375, over 30000 nM.

For the origin of these results see ChEMBL document CHEMBL3588785 (J Med Chem, 2015).
